How the values were obtained:
[1] = Toxicity in ICR mouse assessed as decrease in creatinine level at 30 to 100 mg/kg administered for 14 days; assay type: organism-based; conditions: in vivo, 336 h, dose 30-100 mg/kg, time 14 day
[2] = Toxicity in immunocompetent female C57BL/6 mouse implanted with mouse MC-38 cells assessed as body weight loss at 50 mg/kg, po administered once a day with five days on and two days off; assay type: organism-based; conditions: in vivo
Outline: (§1)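 Syngeneic models in female C57BL/6 mice aged 6–7 weeks: MC38 (10⁵ cells) or Hepa1–6 (10⁶ cells) injected subcutaneously into the left flank. Oral dosing on a five-on/two-off schedule: MC38 at 50 mg/kg QD or BID for 3 weeks, Hepa1–6 at 30 mg/kg QD. Body weight was recorded weekly. n = 8–9 per group.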

[3] = Toxicity in immunodeficient NOD/SCID mouse xenografted with MER/AXL overexpressing human MDA-MB-231 cells assessed as body weight loss at 50 mg/kg, po administered once a day with five days on and two days off; assay type: organism-based; conditions: in vivo
[4] = Volume of distribution at steady state in male ICR mouse at 2 mg/kg, iv measured after 24 hrs by LC-MS/MS analysis; assay type: ADME, organism-based; conditions: in vivo
Outline: (§2)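 Male ICR mice (25–35 g) given one iv or oral dose of 2, 3 or 10 mg/kg. Vehicles were PEG400/DMA (80/20) for both routes, or DMSO/CrEL/D5W (5/5/90) iv and 1% CMC + 0.5% Tween80 oral. Plasma was taken by cardiac puncture at 0–24 h, three mice per time point. Parent drug was measured by LC-MS/MS and analysed noncompartmentally. DNAUC = AUC(0–inf)/dose.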

[5] = Toxicity in immunocompetent female C57BL/6 mouse implanted with mouse MC-38 cells assessed as body weight loss at 50 mg/kg, po administered twice a day with five days on and two days off for 3 weeks; assay type: organism-based; conditions: in vivo, 504 h; outline: as §1
[6] = Toxicity in immunocompetent female C57BL/6 mouse implanted with mouse Hepa1-6 cells assessed as body weight loss at 30 mg/kg, po administered once a day with five days on and two days off; assay type: organism-based; conditions: in vivo; outline: as §1
[7] = Toxicity in immunocompetent female C57BL/6 mouse implanted with mouse MC-38 cells assessed as body weight loss at 50 mg/kg, po administered once a day with five days on and two days off for 3 weeks; assay type: organism-based; conditions: in vivo, 504 h; outline: as §1
[8] = Toxicity in BALB/c mouse implanted with mouse 4T1 cells assessed as body weight loss at 50 mg/kg, po administered once a day with five days on and two days off; assay type: organism-based; conditions: in vivo
Outline: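 Female Balb/c mice aged 6–7 weeks implanted with 4T1 cells (1 million in matrigel/medium) in the fourth left mammary fat pad. Treatment started near 50–60 mm³: 50 mg/kg oral QD on a five-on/two-off schedule. Body weight was measured weekly. n = 8–9 per group.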

[9] = Toxicity in ICR mouse at 10 to 100 mg/kg administered for 14 days; assay type: organism-based; conditions: in vivo, 336 h, dose 10-100 mg/kg, time 14 day
[10] = target: Tyrosine-protein kinase receptor UFO (Homo sapiens) (UniProt P30530); experiment: Inhibition of AXL (unknown origin) at 1 uM preincubated for 15 mins followed by substrate and ATP addition and measured after 3 hrs by ADP-Glo kinase assay relative to control; conditions: time 195.0 min
[11] = target: Epidermal growth factor receptor (Homo sapiens) (UniProt P00533); experiment: Inhibition of wildtype EGFR (unknown origin) at 1 uM by kinase Glo assay relative to control
Outline: (§3)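 In-house Kinase-Glo luminescence assay on wild-type and T790M/L858R EGFR. Values are the mean of at least two independent experiments.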

[12] = target: T1, Tyrosine-protein kinase Mer (Homo sapiens) (UniProt Q12866); experiment: Inhibition of MER (unknown origin) at 1 uM preincubated for 15 mins followed by substrate and ATP addition and measured after 3 hrs by ADP-Glo kinase assay relative to control; conditions: time 195.0 min
T1 sequence (whole entry): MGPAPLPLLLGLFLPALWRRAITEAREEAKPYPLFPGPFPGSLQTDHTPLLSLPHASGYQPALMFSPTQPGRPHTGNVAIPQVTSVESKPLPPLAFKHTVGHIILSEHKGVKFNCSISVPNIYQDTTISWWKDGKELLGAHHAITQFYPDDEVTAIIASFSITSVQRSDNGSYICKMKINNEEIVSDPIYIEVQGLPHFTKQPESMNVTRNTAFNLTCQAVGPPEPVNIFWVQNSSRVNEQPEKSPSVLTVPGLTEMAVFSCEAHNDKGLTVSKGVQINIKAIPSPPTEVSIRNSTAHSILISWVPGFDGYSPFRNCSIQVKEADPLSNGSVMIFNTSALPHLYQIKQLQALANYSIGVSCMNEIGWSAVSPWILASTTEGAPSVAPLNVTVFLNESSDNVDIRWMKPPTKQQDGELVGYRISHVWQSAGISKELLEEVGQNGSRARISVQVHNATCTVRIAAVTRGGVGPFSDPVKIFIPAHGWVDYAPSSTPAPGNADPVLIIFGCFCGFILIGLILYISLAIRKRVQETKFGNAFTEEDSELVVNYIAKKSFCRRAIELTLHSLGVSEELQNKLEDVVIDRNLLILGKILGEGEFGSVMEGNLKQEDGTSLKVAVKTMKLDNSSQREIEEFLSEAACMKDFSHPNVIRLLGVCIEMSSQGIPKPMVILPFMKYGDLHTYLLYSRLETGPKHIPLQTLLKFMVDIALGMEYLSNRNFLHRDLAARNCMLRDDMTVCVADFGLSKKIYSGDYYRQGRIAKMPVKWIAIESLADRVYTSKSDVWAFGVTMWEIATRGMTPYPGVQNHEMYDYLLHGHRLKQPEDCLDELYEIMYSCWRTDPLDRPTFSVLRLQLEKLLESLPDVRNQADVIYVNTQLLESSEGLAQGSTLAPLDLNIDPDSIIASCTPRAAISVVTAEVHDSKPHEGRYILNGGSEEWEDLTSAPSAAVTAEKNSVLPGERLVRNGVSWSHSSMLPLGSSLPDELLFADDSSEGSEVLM

[13] = tested on: Epidermal growth factor receptor (Homo sapiens), P00533 [L858R,T790M]; experiment: Inhibition of EGFR T790M/L858R double mutant (unknown origin) at 1 uM by kinase Glo assay relative to control; outline: as §3
[14] = Toxicity in ICR mouse assessed as decrease in creatinine level at 100 mg/kg administered for 14 days; assay type: organism-based; conditions: in vivo, 336 h, time 14 day
MDA-MB-231 [15] = experiment: Antitumor activity against MER/AXL overexpressing human MDA-MB-231 cells xenografted in immunodeficient NOD/SCID mouse model assessed as tumor growth inhibition at 25 mg/kg, po administered twice a day with five days on and two days off for 4 weeks in presence of bemcentinib relative to control; assay type: functional; conditions: MDA-MB-231, 672 h, read-out: TGI
Outline: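 MDA-MB-231 cells (5 million, 1:1 matrigel/medium) implanted in 6–7-week-old female NOD/SCID mice. Dosing began at about 150 mm³ mean tumor volume: 25 mg/kg oral BID on a five-on/two-off schedule for 4 weeks, given alone or in combination.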

MDA-MB-231 [16] = experiment: Antitumor activity against MER/AXL overexpressing human MDA-MB-231 cells xenografted in immunodeficient NOD/SCID mouse model assessed as tumor growth inhibition at 25 mg/kg, po administered twice a day with five days on and two days off for 4 weeks relative to control; assay type: functional; conditions: MDA-MB-231, 672 h, read-out: TGI
Outline: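 Female NOD/SCID mice (6–7 weeks old) were given 5 million Mycoplasma-free MDA-MB-231 cells in 1:1 matrigel/medium, implanted subcutaneously. After randomization at about 150 mm³ average tumor volume, mice got oral drug or vehicle, BID, FOTO, for 4 weeks, n = 8 per group. Caliper volumes (L×W×W/2) were measured weekly. %TGI = [1 − ΔT/ΔC]×100, with Δ taken from day 0.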

[17] = Dose normalized AUC (0 to infinity) in male ICR mouse at 2 mg/kg, iv measured after 24 hrs by LC-MS/MS analysis; assay type: ADME, organism-based; conditions: in vivo; outline: as §2
[18] = Dose normalized AUC (0 to infinity) in male ICR mouse at 10 mg/kg, po measured after 24 hrs by LC-MS/MS analysis; assay type: ADME, organism-based; conditions: in vivo; outline: as §2
[19] = target: T2, Tyrosine-protein kinase Mer (Homo sapiens, UniProt Q12866); experiment: Inhibition of MER (unknown origin) by KINOMEScan assay
T2 sequence (Q12866 whole entry): T1 sequence (whole entry)

[20] = Toxicity in immunocompetent female C57BL/6 mouse implanted with mouse MC-38 cells assessed as body weight loss at 25 to 50 mg/kg, po administered twice a day with five days on and two days off for 3 weeks; assay type: organism-based; conditions: in vivo, 504 h, dose 25-50 mg/kg
Outline: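 Female C57BL/6 mice aged 6–7 weeks bearing subcutaneous MC38 (10⁵ cells) tumors, treated from 50–60 mm³. Dosing was 25 or 50 mg/kg oral BID on a five-on/two-off schedule for 3 weeks. Body weight was recorded weekly. n = 8 per group.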

[21] = Dose normalized AUC (0 to infinity) in male ICR mouse at 3 mg/kg, po measured after 24 hrs by LC-MS/MS analysis; assay type: ADME, organism-based; conditions: in vivo; outline: as §2
[22] = Dose normalized AUC (0 to infinity) in male ICR mouse at 3 mg/kg, iv measured after 24 hrs by LC-MS/MS analysis; assay type: ADME, organism-based; conditions: in vivo; outline: as §2
MDA-MB-231 [23] = experiment: Antitumor activity against MER/AXL overexpressing human MDA-MB-231 cells xenografted in immunodeficient NOD/SCID mouse model assessed as tumor growth inhibition at 25 mg/kg, po administered twice a day with five days on and two days off for 4 weeks in presence of (1r,4r)-4-(2-(butylamino)-5-(4-((4-methylpiperazin-1-yl)methyl)phenyl)-7H-pyrrolo[2,3-d]pyrimidin-7-yl)cyclohexan-1-ol relative to …; assay type: functional; conditions: MDA-MB-231, 672 h, read-out: TGI

Epidermal growth factor receptor (Homo sapiens), P00533 [L858R,T790M], sequence (P00533 whole entry T790M/L858R, looked up): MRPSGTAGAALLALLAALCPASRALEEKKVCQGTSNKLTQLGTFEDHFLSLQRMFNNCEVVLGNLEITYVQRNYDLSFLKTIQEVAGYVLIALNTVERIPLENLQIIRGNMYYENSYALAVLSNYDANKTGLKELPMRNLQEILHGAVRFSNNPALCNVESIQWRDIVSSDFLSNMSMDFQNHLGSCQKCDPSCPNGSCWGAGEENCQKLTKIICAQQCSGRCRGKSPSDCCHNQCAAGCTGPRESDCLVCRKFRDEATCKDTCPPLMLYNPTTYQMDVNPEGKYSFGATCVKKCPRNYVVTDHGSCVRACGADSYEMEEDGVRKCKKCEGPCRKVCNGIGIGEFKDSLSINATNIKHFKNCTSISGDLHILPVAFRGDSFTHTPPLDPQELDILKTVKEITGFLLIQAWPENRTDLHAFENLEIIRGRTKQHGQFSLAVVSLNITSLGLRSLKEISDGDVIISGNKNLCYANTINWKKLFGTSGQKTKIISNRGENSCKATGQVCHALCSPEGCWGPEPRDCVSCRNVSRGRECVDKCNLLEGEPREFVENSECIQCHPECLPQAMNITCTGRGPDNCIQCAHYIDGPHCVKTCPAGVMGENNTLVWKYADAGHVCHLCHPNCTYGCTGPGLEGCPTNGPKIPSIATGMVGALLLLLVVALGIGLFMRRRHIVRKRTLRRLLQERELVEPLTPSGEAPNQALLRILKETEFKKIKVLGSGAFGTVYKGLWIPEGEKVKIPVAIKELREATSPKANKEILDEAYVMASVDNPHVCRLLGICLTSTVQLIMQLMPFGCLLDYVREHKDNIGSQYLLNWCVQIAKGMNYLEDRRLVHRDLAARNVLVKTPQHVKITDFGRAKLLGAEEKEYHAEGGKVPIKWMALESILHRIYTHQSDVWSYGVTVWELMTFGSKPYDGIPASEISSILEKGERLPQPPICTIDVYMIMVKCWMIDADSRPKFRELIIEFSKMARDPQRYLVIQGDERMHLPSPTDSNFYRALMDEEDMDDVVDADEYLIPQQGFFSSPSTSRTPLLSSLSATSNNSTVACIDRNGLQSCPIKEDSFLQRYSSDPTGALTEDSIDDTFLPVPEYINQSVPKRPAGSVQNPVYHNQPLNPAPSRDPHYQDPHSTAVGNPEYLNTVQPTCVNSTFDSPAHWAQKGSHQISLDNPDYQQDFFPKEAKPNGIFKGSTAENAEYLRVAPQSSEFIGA
Epidermal growth factor receptor (Homo sapiens), sequence (P00533 whole entry): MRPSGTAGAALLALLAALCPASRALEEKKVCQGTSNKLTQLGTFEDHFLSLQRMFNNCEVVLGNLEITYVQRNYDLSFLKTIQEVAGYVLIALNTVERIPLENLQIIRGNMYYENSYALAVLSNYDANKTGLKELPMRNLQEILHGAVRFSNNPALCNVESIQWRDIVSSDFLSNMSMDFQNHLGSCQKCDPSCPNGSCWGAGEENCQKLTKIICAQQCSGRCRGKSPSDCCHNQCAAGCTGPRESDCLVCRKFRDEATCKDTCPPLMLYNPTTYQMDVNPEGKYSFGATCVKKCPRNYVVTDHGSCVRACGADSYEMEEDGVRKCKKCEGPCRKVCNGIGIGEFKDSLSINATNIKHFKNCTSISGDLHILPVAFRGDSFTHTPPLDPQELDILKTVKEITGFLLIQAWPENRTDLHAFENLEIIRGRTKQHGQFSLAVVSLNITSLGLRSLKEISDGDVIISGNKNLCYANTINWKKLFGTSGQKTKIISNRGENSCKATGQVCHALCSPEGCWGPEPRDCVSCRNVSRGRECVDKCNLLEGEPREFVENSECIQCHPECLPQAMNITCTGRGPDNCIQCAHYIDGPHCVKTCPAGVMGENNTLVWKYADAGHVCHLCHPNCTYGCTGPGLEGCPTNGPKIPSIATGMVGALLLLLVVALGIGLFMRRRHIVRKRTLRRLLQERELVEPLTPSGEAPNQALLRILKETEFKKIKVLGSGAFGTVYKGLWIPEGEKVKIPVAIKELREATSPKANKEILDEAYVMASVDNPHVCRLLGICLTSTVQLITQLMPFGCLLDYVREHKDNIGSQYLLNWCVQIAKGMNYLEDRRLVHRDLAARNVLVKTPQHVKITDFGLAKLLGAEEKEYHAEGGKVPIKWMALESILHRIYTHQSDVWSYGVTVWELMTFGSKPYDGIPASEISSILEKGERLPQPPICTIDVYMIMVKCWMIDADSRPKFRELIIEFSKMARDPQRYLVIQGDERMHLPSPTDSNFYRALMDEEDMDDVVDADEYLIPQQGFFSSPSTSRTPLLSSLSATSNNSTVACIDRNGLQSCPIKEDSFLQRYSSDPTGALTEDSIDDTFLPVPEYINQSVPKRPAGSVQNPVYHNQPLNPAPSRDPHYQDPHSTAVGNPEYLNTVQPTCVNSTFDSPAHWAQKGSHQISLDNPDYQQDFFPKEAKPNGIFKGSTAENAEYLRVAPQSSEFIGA
Tyrosine-protein kinase receptor UFO (Homo sapiens), sequence (P30530 whole entry): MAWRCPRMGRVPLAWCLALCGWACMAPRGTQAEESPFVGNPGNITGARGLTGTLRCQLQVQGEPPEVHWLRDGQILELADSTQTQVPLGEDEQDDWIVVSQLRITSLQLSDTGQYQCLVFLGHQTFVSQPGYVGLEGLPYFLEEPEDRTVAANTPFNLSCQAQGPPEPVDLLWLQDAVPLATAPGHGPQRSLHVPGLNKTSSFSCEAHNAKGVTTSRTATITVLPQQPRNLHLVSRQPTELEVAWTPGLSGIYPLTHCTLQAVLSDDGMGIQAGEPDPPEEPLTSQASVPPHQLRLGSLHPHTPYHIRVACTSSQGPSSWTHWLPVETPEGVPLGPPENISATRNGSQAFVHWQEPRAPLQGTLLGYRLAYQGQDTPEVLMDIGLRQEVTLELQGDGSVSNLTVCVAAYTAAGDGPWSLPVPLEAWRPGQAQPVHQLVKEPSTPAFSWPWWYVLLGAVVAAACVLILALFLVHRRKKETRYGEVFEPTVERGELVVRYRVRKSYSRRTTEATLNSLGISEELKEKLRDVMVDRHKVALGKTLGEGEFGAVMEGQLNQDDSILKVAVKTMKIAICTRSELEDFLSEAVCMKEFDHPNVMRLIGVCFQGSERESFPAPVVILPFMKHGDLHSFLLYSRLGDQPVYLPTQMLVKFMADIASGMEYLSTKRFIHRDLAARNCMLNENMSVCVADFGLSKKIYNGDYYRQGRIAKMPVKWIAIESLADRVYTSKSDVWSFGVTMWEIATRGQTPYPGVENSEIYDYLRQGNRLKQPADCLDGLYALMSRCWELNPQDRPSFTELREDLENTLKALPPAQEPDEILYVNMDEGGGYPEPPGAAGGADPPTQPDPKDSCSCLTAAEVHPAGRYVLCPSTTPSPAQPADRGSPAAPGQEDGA

For `CN(C)Cc1cccc(-c2c(-c3cnn(C)c3)oc3ncnc(Oc4ccc(NC(=O)c5cccn(-c6ccc(F)cc6)c5=O)cc4)c23)c1`, the Activity [1] was “Toxic”, the Activity [2] was “Non-Toxic” and the Activity [3] was “Non-Toxic”. The Vdss [4] was 52 L/kg, the Activity [5] was “Non-Toxic” and the Activity [6] was “Non-Toxic”. For the same compound, the Activity [7] was “Non-Toxic”, the Activity [8] was “Non-Toxic” and the Activity [9] was “Non-Toxic”.

For `Nc1cccc(-c2c(-c3ccccc3)oc3ncnc(Oc4ccc(NC(=S)NC(=O)Cc5ccccc5)cc4)c23)c1`, the inhibition [10] was 95%, the inhibition [11] was 1% and the inhibition [12] was 9%. The inhibition [13] was -6%.

In the case of `COc1cc2nccc(Oc3ccc(NC(=O)c4cc5c(n(-c6ccccc6)c4=O)CCCC5=O)nc3)c2cc1OC` [TAMNORZATINIB], the Activity [2] is reported as “Non-Toxic”, the Activity [3] is reported as “Non-Toxic” and the Activity [6] is reported as “Non-Toxic”. For the same compound, the Activity [8] was “Non-Toxic” and the Activity [14] was “Toxic”.

For `O=C(Nc1ccc(F)cc1)C1(C(=O)Nc2ccc(Oc3ncnc4oc(-c5ccccc5)cc34)cc2)CC1`, the inhibition [10] was 53%, the inhibition [11] was 4% and the inhibition [12] was 4%. The inhibition [13] was 1%.

In the case of `O=C(Nc1ccc(F)cc1)C1(C(=O)Nc2ccc(Oc3ncnc4oc(-c5ccccc5)c(-c5ccccc5)c34)cc2)CC1`, the inhibition [10] is reported as 98%, the inhibition [11] is reported as 3% and the inhibition [12] is reported as 41%. It also gave an inhibition [13] of 2%.

Compound `CCCCNc1ncc2c(-c3ccc(CN4CCN(C)CC4)cc3)cn([C@H]3CC[C@H](O)CC3)c2n1` has an inhibition in vivo at 25 mg/kg (MDA-MB-231 [15]) of 52.4% and an inhibition in vivo at 25 mg/kg (MDA-MB-231 [16]) of 15.9%.

With `CNc1cccc(-c2c(-c3cnn(C)c3)oc3ncnc(Oc4ccc(NC(=O)c5cccn(-c6ccc(F)cc6)c5=O)cc4)c23)c1` the AUC/dose [17] was 3330.5 ng.hr/ml per mg/kg and the AUC/dose [18] was 15.3 ng.hr/ml per mg/kg.

With `Cn1cc(-c2oc3ncnc(Oc4ccc(NC(=O)c5cccn(-c6ccc(F)cc6)c5=O)cc4)c3c2-c2cccc(N3CCNCC3)c2)cn1` the AUC/dose [17] was 454.5 ng.hr/ml per mg/kg and the AUC/dose [18] was 2.6 ng.hr/ml per mg/kg.

For `Cc1ccc(C(=O)Nc2ccc(Oc3cc4cnn(C)c4cc3-c3cn[nH]c3)c(F)c2)c(=O)n1-c1ccc(F)cc1` [MERESTINIB], the IC50 [19] was 0.8 nM.

For `Cn1cc(-c2oc3ncnc(Oc4ccc(NC(=O)c5cccn(-c6ccc(F)cc6)c5=O)cc4)c3c2-c2cccc(N)c2)cn1`, the Activity [20] was “Non-Toxic”, the Activity [5] was “Non-Toxic” and the AUC/dose [21] was 764 ng·h/mL. The AUC/dose [22] was 3985.3 ng·h/mL and the Activity [7] was “Non-Toxic”.

In the case of `Nc1nc(Nc2ccc3c(c2)CC[C@@H](N2CCCC2)CC3)nn1-c1cc2c(nn1)-c1ccccc1CCC2` [BEMCENTINIB], the inhibition in vivo at 25 mg/kg (MDA-MB-231 [16]) is reported as 7.7% and the inhibition in vivo at 25 mg/kg (MDA-MB-231 [23]) is reported as 52.4%.

In the case of `CN1CCN(c2cccc(-c3c(-c4cnn(C)c4)oc4ncnc(Oc5ccc(NC(=O)c6cccn(-c7ccc(F)cc7)c6=O)cc5)c34)c2)CC1`, the AUC/dose [17] is reported as 221 ng.hr/ml per mg/kg and the AUC/dose [18] is reported as 32.8 ng.hr/ml per mg/kg.

For `Nc1cccc(-c2c(-c3ccccc3)oc3ncnc(Oc4ccc(NC(=O)C5(C(=O)Nc6ccc(F)cc6)CC5)cc4)c23)c1`, the inhibition [10] was 100%, the inhibition [11] was 0% and the inhibition [12] was 71%. It also gave an inhibition [13] of -9%.

`Cn1cc(-c2oc3ncnc(Oc4ccc(NC(=O)c5cccn(-c6ccc(F)cc6)c5=O)cc4)c3c2-c2cccc(CN)c2)cn1` showed an AUC/dose [17] of 483 ng.hr/ml per mg/kg.

`Nc1cccc(-c2c(-c3ccccc3)oc3ncnc(Nc4ccc(NC(=O)C5(C(=O)Nc6ccc(F)cc6)CC5)cc4)c23)c1` gave an inhibition [10] of 92%, an inhibition [11] of 1% and an inhibition [12] of 19%. The inhibition [13] was -4%.

Source: ChEMBL document CHEMBL5500411, “Discovery of Dual MER/AXL Kinase Inhibitors as Bifunctional Small Molecules for Inhibiting Tumor Growth and Enhancing Tumor Immune Microenvironment” (J Med Chem, 2024)
